Screening results (PubChem)
An excerpt weighted towards active compounds, which were near 4.1% of everything screened.
KCNQ1 block: inhibitors of human KCNQ1 channel, primary screen, cell-based, thallium flux, high-throughput. CHO-K1 KCNQ1, FluxOR thallium flux fluorescence; hits give high values. B-score at 10 µM. 1.3% of 310,000 active;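 active = compounds whose thallium flux B-score, printed positive for inhibition, exceeds three library SD while starting fluorescence stays within three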;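 also: channel opened by potassium depolarization with thallium stimulus after 20 min compound exposure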
hERG rescue: hERG rescue from dofetilide block, primary screen, cell-based, CHO-hERG, FluxOR thallium flux, dofetilide IC70. Voltage-gated inwardly rectifying potassium channel KCNH2 (Homo sapiens), Q12809. AID 1511, 2009. activation (rescue from dofetilide block), less the hit threshold, % at 10 µM. dofetilide IC70 present. 0.51% of 310,000 active;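 active = activation above the mean of controls blocked by dofetilide plus 5 SD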;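 also: thallium influx through hERG after potassium depolarization seen as dye fluorescence rise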
KCNQ1 act: potentiators or activators of KCNQ1 channel, primary screen, cell-based, thallium flux, high-throughput. Potassium voltage-gated channel subfamily KQT member 1 (Homo sapiens), P51787. CHO-K1 KCNQ1, thallium flux FluxOR fluorescence; hits give high values. B-score at 10 µM. 0.35% of 310,000 active. AID 2648, 2010;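 active = fluorescence ratio B-score, a plate-corrected score, at least three library SD, with initial intensity B-score within 5 SD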
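assay system = KCNQ1-transfected CHO-K1 cells | medium = assay buffer with matched DMSO | probe or stimulus = depolarizing K+/Tl+ stimulus, K2SO4 and Tl2SO4 each 12.5 mM in 5x stock | dosing = single dose | incubation = dye 90 min, compound 20 min, room temperature | detection = kinetic FluxOR fluorescence, 10 s baseline plus 110 s post-stimulus | evaluation = ratio B score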
KCC2 mod: KCC2 cotransporter modulators, thallium flux, primary screen, cell-based, HEK293 KCC2, FluoZin-2 fluorescence, MLSMR | Solute carrier family 12 member 5 (Homo sapiens), Q9H2X9 | KCC2 cells, thallium flux FluoZin-2 fluorescence | B-score of Tl+ flux slope (higher = more flux/activation; lower = inhibition) at 10 µM | 2.2% of 190,000 active | AID 1456, 2008;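 active = thallium flux slope and its plate-corrected score both differing from the plate sample mean at a set confidence after two filtering rounds, in either direction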;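 also: slope of fluorescence scaled to starting intensity during 10 to 20 s after thallium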
Target sequence (Q9H2X9 whole entry, looked up): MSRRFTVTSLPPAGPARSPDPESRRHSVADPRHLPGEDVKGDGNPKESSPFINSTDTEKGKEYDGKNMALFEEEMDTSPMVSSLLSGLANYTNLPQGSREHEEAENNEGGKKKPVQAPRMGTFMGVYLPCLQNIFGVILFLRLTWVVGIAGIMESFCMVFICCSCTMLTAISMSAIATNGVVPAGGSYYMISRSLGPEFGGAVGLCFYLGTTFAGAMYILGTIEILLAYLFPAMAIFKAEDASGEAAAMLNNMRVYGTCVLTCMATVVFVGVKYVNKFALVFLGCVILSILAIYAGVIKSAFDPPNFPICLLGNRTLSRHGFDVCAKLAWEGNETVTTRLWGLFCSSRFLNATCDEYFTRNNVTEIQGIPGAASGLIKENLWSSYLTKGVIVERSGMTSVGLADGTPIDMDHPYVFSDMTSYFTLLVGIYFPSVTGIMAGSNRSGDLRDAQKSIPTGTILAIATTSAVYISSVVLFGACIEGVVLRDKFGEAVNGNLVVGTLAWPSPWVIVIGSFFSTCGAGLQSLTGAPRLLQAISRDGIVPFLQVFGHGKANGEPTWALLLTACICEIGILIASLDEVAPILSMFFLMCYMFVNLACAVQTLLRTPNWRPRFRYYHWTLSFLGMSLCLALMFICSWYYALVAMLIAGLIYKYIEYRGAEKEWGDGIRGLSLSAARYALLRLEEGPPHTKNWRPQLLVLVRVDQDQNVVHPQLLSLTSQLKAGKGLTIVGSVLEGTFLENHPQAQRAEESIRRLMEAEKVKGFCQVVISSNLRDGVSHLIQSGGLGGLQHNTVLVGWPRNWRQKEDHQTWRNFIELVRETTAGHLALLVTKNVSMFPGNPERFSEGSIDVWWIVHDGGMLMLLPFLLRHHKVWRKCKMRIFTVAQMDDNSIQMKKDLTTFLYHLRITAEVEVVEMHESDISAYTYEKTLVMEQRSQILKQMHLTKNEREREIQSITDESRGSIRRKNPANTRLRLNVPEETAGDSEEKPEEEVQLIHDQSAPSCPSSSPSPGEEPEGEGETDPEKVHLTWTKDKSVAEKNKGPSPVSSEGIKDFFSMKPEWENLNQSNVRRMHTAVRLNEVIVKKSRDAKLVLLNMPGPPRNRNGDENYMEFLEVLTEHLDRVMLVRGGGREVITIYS
KCNK3 block: human KCNK3 channel inhibitors, primary screen, CHO cells, FluxOR thallium flux, B-score; 0.84% of 340,000 active; AID 602410, 2012; B-score at 10 µM; Potassium channel subfamily K member 3 (Homo sapiens), O14649; FluxOR fluorescence; hits give low values;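 active = B-score under library mean minus 4 SD, starting fluorescence ratio at most library mean plus 5 SD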;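 also: more negative B-score means stronger inhibition of thallium flux through KCNK3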
KCNK9 block: KCNK9 potassium channel inhibitors, primary screen, HEK293 cells, thallium flux; Potassium channel subfamily K member 9 (Homo sapiens), Q9NPC2; FluxOR thallium flux fluorescence; hits give low values; B-score at 10 µM; 1.2% of 310,000 active; AID 488922, 2010;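 active = ratio B-score over 3 SD below the library mean, with starting fluorescence within 5 SD of its mean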;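 also: negative B-score means less thallium flux so channel inhibition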
KCNQ1 inh valid: KCNQ1 potassium channel inhibitors, confirmation, cell-based, Tl flux, duplicate | 93% of 1,600 active | inhibition, % at 10 µM | shares compounds with KCNQ1 block | KCNQ1 cell line, FluxOR thallium flux fluorescence;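 active = primary screen active, with duplicate mean exceeding buffer control mean plus 3 SD of buffer wells, cut at about 28% in these data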
CHO KCNQ1 ctr: thallium flux effects in parental CHO cells, counter-screen for KCNQ1 inhibitor project, cell-based, Tl flux; 21% of 1,600 active; shares compounds with KCNQ1 block; fluorescence ratio (Tl flux) at 10 µM; parental CHO-K1, FluxOR thallium flux fluorescence ratio; hits give low values; zero means no signal rise above baseline;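 active = mean of duplicate thallium-flux fluorescence ratios in parental host cells more than 5 SD below the buffer control mean, cut at about 0.38 in these data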;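 also: ratio is peak minus minimum fluorescence divided by baseline fluorescence; actives read low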
KCNQ1 APC inh: KCNQ1 channel inhibitors, confirmation, orthogonal assay, cell-based, automated electrophysiology | shares compounds with KCNQ1 block | KCNQ1-CHO cells, automated patch clamp current | calls only at 10 µM | 20% of 490 active;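 active = KCNQ1 current drop exceeding 3 SD of negative control wells, seen in both duplicate runs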;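 also: steady state current during a 2 s step from -80 to +40 mV; negative values mean current inhibition and positive values mean potentiation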
KCNQ2 inh: KCNQ2 channel inhibition, selectivity assay for KCNQ1 inhibitor project, cell-based; shares compounds with KCNQ1 block; 71% of 1,600 active; inhibition, % at 10 µM; AID 651746, 2012; KCNQ2 cells, FluxOR thallium flux fluorescence;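 active = mean percent inhibition of the KCNQ2 thallium signal more than 5 SD above the buffer-only control wells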;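 also: KCNQ2 expressed in CHO cells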
KCNQ1-KCNE1 inh: KCNQ1/KCNE1 channel inhibition, selectivity assay for KCNQ1 inhibitor project, CHO-K1 cells, thallium flux, FluxOR | 77% of 1,600 active | AID 652147, 2013 | FluxOR thallium flux fluorescence | shares compounds with KCNQ1 block | inhibition, % at 10 µM;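 active = mean percent inhibition of duplicate wells above the buffer-only control mean plus 3 SD of those controls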
Each line names hits and unclear results; the compound was inactive in the other large screens (follow-up assays come after a bar, where shown).

CCC1CN(C(=O)N2CCC(C(=O)NCc3ccccc3OC)CC2)c2cc(C)ccc2O1 (stereo not drawn)	none (no result: KCC2 mod)
Clc1ccc(Cl)c2sc(N3CCOCC3)nc12	KCNQ1 block 8 (no result: KCC2 mod) | KCNQ1 inh valid 26 | CHO KCNQ1 ctr inactive | KCNQ2 inh inactive | KCNQ1-KCNE1 inh inactive
OCCC1CN(Cc2cccnc2)CCN1CCc1ccccc1 (stereo not drawn)	KCNQ1 block 7 | KCNQ1 inh valid inactive | CHO KCNQ1 ctr inactive | KCNQ2 inh inactive | KCNQ1-KCNE1 inh inactive
CC(C)C(=O)Nc1c(-c2ccccc2Cl)c(=O)c2ccccc2n1C	none (no result: KCC2 mod)
Cn1c(N)c(C(=O)COC(=O)C2CC(=O)N(Cc3ccccc3)C2)c(=O)n(C)c1=O (stereo not drawn)	KCNQ1 block 6 | KCNQ1 inh valid inactive | CHO KCNQ1 ctr inactive | KCNQ2 inh 60% | KCNQ1-KCNE1 inh inactive
O=C(c1cc2ccccc2o1)N(Cc1ccco1)Cc1cccs1	KCNQ1 block 7 (no result: KCC2 mod) | KCNQ1 inh valid 120 | CHO KCNQ1 ctr 0.36 | KCNQ2 inh 91% | KCNQ1-KCNE1 inh 190%
CNC(=S)NNC(=O)c1sccc1OCc1ccc(Cl)cc1Cl	none (no result: KCC2 mod)
Cc1ccc(NC(=S)Nc2ccc(OC(F)F)c(Cl)c2)cc1F	KCNQ1 block 14 | KCNQ1 inh valid 88 | CHO KCNQ1 ctr inactive | KCNQ1 APC inh inactive | KCNQ2 inh inactive | KCNQ1-KCNE1 inh inactive
CCOC(=O)c1ccc(NC(=S)NCCc2ccccc2F)cc1	KCNQ1 block 8 | KCNQ1 inh valid 84 | CHO KCNQ1 ctr inactive | KCNQ2 inh 77% | KCNQ1-KCNE1 inh 50%
Cc1cc(C)c(C#N)c(N2CCN(CCOc3ccc(Cl)cc3)CC2)n1	none
CCOc1ccc(C(=O)NCCc2ccccc2)cc1	none
O=C(Oc1ccc2ccccc2c1)c1cncc(Br)c1	none
COCCN1CCN(c2cc(-c3ccccc3)nc3cc(-c4cccc(F)c4)nn23)CC1	KCNQ1 block 6 | KCNQ1 inh valid 118 | CHO KCNQ1 ctr 0.34 | KCNQ2 inh 133% | KCNQ1-KCNE1 inh 156%
COC(=O)c1ccccc1N/C=C1\CCc2c(c(C)nn2-c2ccccn2)C1=O	KCNQ1 block 6 (no result: KCC2 mod) | KCNQ1 inh valid 96 | CHO KCNQ1 ctr inactive | KCNQ1 APC inh inactive | KCNQ2 inh 97% | KCNQ1-KCNE1 inh 141%
O=C(CN1CCOCC1)Nc1nc(-c2ccc(Cl)cc2)cs1	KCNQ1 block 6 (no result: KCC2 mod) | KCNQ1 inh valid 56 | CHO KCNQ1 ctr inactive | KCNQ2 inh inactive | KCNQ1-KCNE1 inh 60%
O=C(NCC1CCCCC1)c1ccc(=O)[nH]c1	none (no result: KCC2 mod)
CCOc1ncccc1C(=O)N1CCN(S(=O)(=O)c2ccc(Br)cc2Cl)CC1	none
Cn1nc(C(=O)NNC(=O)c2ccccc2F)c2ccccc2c1=O	none (no result: KCNQ1 block, hERG rescue, KCNQ1 act, KCC2 mod, KCNK9 block)
CC(c1ccon1)N(C)Cc1cn(Cc2ccccc2)nc1-c1ccc2c(c1)OCO2 (stereo not drawn)	KCNQ1 block 6 (no result: KCC2 mod) | KCNQ1 inh valid 104 | CHO KCNQ1 ctr inactive | KCNQ1 APC inh inactive | KCNQ2 inh 96% | KCNQ1-KCNE1 inh 57%
N#Cc1cc(-c2ccc(Cl)cc2)cnc1Sc1ccccc1	none
Cc1cc(=O)[nH]c(SCC(=O)/C=C2\N(C)c3ccccc3C2(C)C)n1	KCNQ1 block 11 | KCNQ1 inh valid 106 | CHO KCNQ1 ctr inactive | KCNQ1 APC inh inactive | KCNQ2 inh 88% | KCNQ1-KCNE1 inh 79%
OCCN1CCN(C(=S)NC2CCCC2)CC1	KCNQ1 block 10 | KCNQ1 inh valid 83.0 | CHO KCNQ1 ctr inactive | KCNQ2 inh inactive | KCNQ1-KCNE1 inh 110.0%
c1ccc(-c2cn3nc(-c4ccccc4)c(-c4ccccc4)nc3n2)cc1	KCNQ1 block 6 (no result: KCC2 mod) | KCNQ1 inh valid active | CHO KCNQ1 ctr 0.17 | KCNQ2 inh inactive | KCNQ1-KCNE1 inh inactive
CC1CCCCN1CC(=O)Nc1cc(S(=O)(=O)N2CCOCC2)ccc1N1CCCC1 (stereo not drawn)	none
O=C(NCCO)c1nc(C(=O)c2ccc(Cl)cc2)c2ccccc2n1	none (no result: KCNQ1 block, hERG rescue, KCNQ1 act, KCC2 mod, KCNK9 block)
CCCCOc1ccc(/C=C/C(=O)Nc2ccc([N+](=O)[O-])cc2C)cc1	none
COc1ccc2nc(C)cc(NCc3ccc(F)cc3)c2c1	KCNQ1 block 7, KCNK9 block -6.86 (no result: KCC2 mod) | KCNQ1 inh valid 87.5 | CHO KCNQ1 ctr inactive | KCNQ1 APC inh inactive | KCNQ2 inh inactive | KCNQ1-KCNE1 inh 123.5%
CC1(C)Cc2cccc(OCC(=O)N3CCN(c4ccccc4)CC3)c2O1	none
FC(F)(F)c1cccc(NC(=S)NCC2COc3ccccc3O2)c1 (stereo not drawn)	KCNQ1 block 7 | KCNQ1 inh valid 58 | CHO KCNQ1 ctr inactive | KCNQ2 inh 65% | KCNQ1-KCNE1 inh 44%
CC1CN(c2nc(-c3ccc(Br)cc3)nnc2-c2ccccc2)CC(C)N1 (stereo not drawn)	none
O=C(O)c1cc([N+](=O)[O-])ccc1C(=O)Nc1ccccc1	none (no result: KCC2 mod)
CC1CCCc2sc3nc(NCc4ccco4)n4ncnc4c3c21 (stereo not drawn)	KCNQ1 block 8 | KCNQ1 inh valid 102 | CHO KCNQ1 ctr inactive | KCNQ1 APC inh inactive | KCNQ2 inh 84% | KCNQ1-KCNE1 inh 146%
